Screening data deposited in PubChem BioAssay by several laboratories.
An excerpt weighted towards active compounds, which were near 5.3% of everything screened.
PLK1 inh – PLK1 (human) kinase inhibition; P53350; recombinant PLK1 kinase, TR-FRET peptide phosphorylation; inhibition, % at 10 µM; 0.53% of 97,000 active; AID 619;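 active = inhibition of 50% or more in the single-concentration screen; inactive = inhibition below 50%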;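 note: 0% = DMSO max control and 100% = H-89 dihydrochloride min control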
Cav32 inh – inhibitors of human Cav3.2 T-type calcium channel; 4% of 100,000 active; B-score at 10 µM; Cav3.2-expressing cells, Fluo-4 calcium fluorescence FDSS; hits give low values; O95180;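 active = single-dose well whose peak fluorescence ratio is a statistical outlier from its plate by either plate-standardised score or position-corrected B-score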
EphB4 antag – antagonists of human EphB4-ephrin-B2 interaction; P54760; EphB4 LBD / TNYL-RAW-Alexa532 peptide, fluorescence polarization; inhibition, % at 7 µM; 0.15% of 97,000 active; AID 720;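 active = inhibition above the screen-wide mean inhibition plus 3 SD, cut at about 15% in these data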;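 note: 0% = DMSO wells and 100% = excess unlabeled TNYL-RAW peptide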
FAK blocker – FAK (human) kinase inhibition; Q05397; biochemical FAK kinase activity assay; inhibition, %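 (tested at 7 µM)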; 0.84% of 97,000 active; AID 727; in the data active = inhibition above about 19%;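 note: 0% = DMSO and 100% = reference compound high control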
Rev-RRE block – disrupts HIV-1 Rev binding to RRE RNA; P05866; Rev peptide-RRE RNA binding, FRET; inhibition, % at 8 µM; 0.79% of 97,000 active; AID 704;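 active = inhibition above the screen-wide mean plus 3 SD, cut at about 35% in these data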;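 note: 0% = median DMSO wells and 100% = median Neomycin B control wells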
Target sequence (P05866 whole entry, looked up): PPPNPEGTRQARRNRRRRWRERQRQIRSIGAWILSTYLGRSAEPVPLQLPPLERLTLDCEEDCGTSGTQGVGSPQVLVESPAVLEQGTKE
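Assay system: Rev peptide and RRE RNA, both fluorescently labelled; times: 5 min preincubation and 15 min binding, 25 °C; detection: FRET, ex 480 nm, em 540 and 671 nm; read-out basis: % inhibition from 671/540 nm acceptor-to-donor ratio, scaled between controls; benchmarks: DMSO low control, neomycin B high control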
PLK1 PBD inh – inhibitors of human Plk1 polo box domain binding; P53350; Plk1 PBD phosphopeptide binding, fluorescence polarization; inhibition, %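 (tested at about 20 µM)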; 0.13% of 97,000 active; AID 693; in the data active = inhibition above about 34%, passing the limit was not always enough
* hit, by the source's call; x = no result shown; [ ] = another dose, or the depositor's remark.

SMILES	PLK1 inh	Cav32 inh	EphB4 antag	FAK blocker	Rev-RRE block	PLK1 PBD inh
COc1ccc(-n2c(=O)c3c4c(sc3n3cnnc23)CC(C)CC4)cc1 (centres undefined)	-9	1.1	25*	0	10	-7
COc1cc(NS(=O)(=O)c2ccc(C)cc2)c2ncccc2c1	x	-1.7	x	x	x	x
Cc1cccc(Cn2c(C(C)(C)C)cc3cccnc32)c1	-9	-1.6	1	0	-2	33
CC(C)C(=O)Nc1ccc(N2CCCC2)cc1	-7	-0.65	-4	5	5	-14
CC(C)N1CC=C2C(C#N)=C(N)C(C#N)(C#N)[C@H](c3ccoc3)[C@H]2C1	1	-4.6*	0	2	107*[fluorescence artefact?]	9
Cn1c(=O)[nH]c(=O)c2c1nc(Br)n2Cc1ccccc1Cl	0	0.86	4	8	4	-22
CN1C(=O)C2(c3ccccc31)N(C)CC(c1ccccn1)C21SC(=S)N(Cc2ccco2)C1=O (centres undefined)	-4	-4.7*	-6	-2	3	-5
Cc1nn(-c2cc(N3CCCCCC3)ccc2[N+](=O)[O-])c(=O)c2ccccc12	-9	0.0084	-3	-6	2	-3
S=C(NN=C(C1CC1)C1CC1)Nc1ccccc1	-8	x	4	0	2	-9
Cc1ccccc1N1C(N)=NC(N)=NC1(C)C	-5	0.028	4	0	9	-14
Cc1cc(C(=O)CN2C(=O)NC3(CCCc4ccccc43)C2=O)c(C)n1Cc1cccs1 (centres undefined)	-6	-7.4*	-8	1	3	20
NC(=O)c1ccccc1N	x	0.72	x	x	x	x
CN(C(=O)CSc1nnc(Nc2ccccc2)s1)c1c(N)n(Cc2ccccc2)c(=O)[nH]c1=O	-14	x	7	-1	13	6
O=C(NCCc1c[nH]c2ccccc12)C(=O)NCC1OCCN1S(=O)(=O)c1ccc(F)cc1 (centres undefined)	x	-5.9*	x	x	x	x
COc1ccc(C2=CC(c3c(C)nn(-c4ccccc4)c3Cl)n3nnnc3N2)cc1OC (centres undefined)	-2	-0.24	3	9	51*	-23
O=C(c1ccc2nc(N3CCCCC3)sc2c1)N1CCN(Cc2ccc3c(c2)OCO3)CC1	x	-4*	x	x	x	x
CCN(CCNC(=O)C1CCN(Cc2nc(-c3ccc(Cl)cc3)oc2C)CC1)c1ccccc1	-9	-8.4*	-5	-3	-5	4
COC(=O)C1C2C=CC3(CN(c4cccc(C)c4)C(=O)C13)O2 (centres undefined)	-5	x	4	2	7	8
c1ccc(-c2c3ccccc3nc3[nH]c4ccccc4c23)cc1	x	0.51	x	x	x	x
CC(=O)Nc1ccccc1Nc1nc(NCCO)nc(N2CCCC2)n1	x	0.74	x	x	x	x
O=S(=O)(/C=C/c1ccccc1)N1CCN(c2cccc(Cl)c2)CC1	-14	0.056	2	-1	3	-7
O=C(c1ccc(Cl)c(Cl)c1)N1CCC(=O)N(C(COCc2ccccc2)Cc2ccccc2)CC1 (centres undefined)	x	-5*	x	x	x	x
CN(C)c1ccc(C(c2nnnn2CCOC(=O)Nc2ccc(Cl)cc2)N2CCOCC2)cc1 (centres undefined)	-4	-4.1*	-2	-3	2	27
COC(=O)C1=C(C)N=c2s/c(=C/c3ccoc3)c(=O)n2C1c1ccccc1 (centres undefined)	-11	-1.6	6	3	51*	-53
O=C(Cn1ncc2c1-c1ccccc1OC2)Nc1ccc(Cl)cn1	-15	-0.9	0	6	9	1
SMILES	PLK1 inh	Cav32 inh	EphB4 antag	FAK blocker	Rev-RRE block	PLK1 PBD inh
Cc1ccc(C2=NOC(C)(c3nnc(Cc4ccccc4)o3)C2)cc1 (centres undefined)	x	0.57	x	x	x	x
O=C1CC(O)(C(F)(F)F)Oc2c1ccc1ccccc21 (centres undefined)	2	-4.3*	6	2	8	-6
OCCCc1nc2n(n1)C(c1ccccc1)C=C(c1ccc(F)cc1)N2 (centres undefined)	-14	0.011	0	3	34	-18
CCOc1ccc(C(=O)Nc2nnc(C)s2)cc1OCC	7	0.48	-7	0	-1	1
COCCn1c(CN2CC(C)CC(C)C2)nc2c1c(=O)n(C)c(=O)n2C (centres undefined)	68*	0.0054	-3	3	0	6
CC(C)(C)n1nnnc1C(c1ccc(Cl)cc1)N(Cc1cccnc1)Cc1ccco1 (centres undefined)	-8	-9.5*	4	-2	4	-17
